Measurements taken from ChEMBL document CHEMBL1125164, “Spiro hydantoin aldose reductase inhibitors derived from 8-aza-4-chromanones” (J Med Chem, 1990).

Key:
Rattus norvegicus [1] = experiment: Tested in vivo for ability to inhibit sorbitol formation in the lens of a streptozotocinized rat model after oral administration at the dose of 1.5 mg/Kg; assay type: functional; conditions: Lens of camera-type eye
Outline: (§1)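 Rats made diabetic with streptozotocin 85 mg/kg iv at 0 h. Compound given by oral gavage at 4, 7 and 24 h. Lens sorbitol measured at 27 h. Reported as mean ± SEM percent inhibition of sorbitol accumulation versus untreated diabetic controls. Student's t test on absolute sorbitol levels.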

Rattus norvegicus [2] = experiment: Tested in vivo for ability to inhibit sorbitol formation in the nerve of a streptozotocinized rat model after oral administration at the dose of 0.15 mg/Kg; assay type: functional
Outline: (§2)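 Rats made diabetic with streptozotocin 85 mg/kg iv at 0 h. Compound given by oral gavage at 4, 7 and 24 h. Sciatic nerve sorbitol measured at 27 h. Reported as mean ± SEM percent inhibition of sorbitol accumulation versus untreated diabetic controls. Student's t test on absolute sorbitol levels.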

Rattus norvegicus [3] = experiment: Tested in vivo for ability to inhibit sorbitol formation in the nerve of a streptozotocinized rat model after oral administration at the dose of 0.75 mg/kg; assay type: functional; outline: as §2
Rattus norvegicus [4] = experiment: Tested in vivo for ability to inhibit sorbitol formation in the lens of a streptozotocinized rat model after oral administration at the dose of 0.15 mg/Kg; assay type: functional; conditions: Lens of camera-type eye; outline: as §1
Rattus norvegicus [5] = experiment: Tested in vivo for ability to inhibit sorbitol formation in the lens of a streptozotocinized rat model after oral administration at the dose of 0.75 mg/Kg; assay type: functional; conditions: Lens of camera-type eye; outline: as §1
Rattus norvegicus [6] = experiment: Tested in vivo for ability to inhibit sorbitol formation in the nerve of a streptozotocinized rat model after oral administration at the dose of 1.5 mg/Kg; assay type: functional; outline: as §2
[7] = biological target: Aldo-keto reductase family 1 member B1 (Homo sapiens, UniProt P15121); experiment: In vitro inhibitory activity against Aldose reductase isolated from human placenta
Outline: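 Human placental aldose reductase, partially purified (homogenized in 0.1 M K phosphate pH 7.0 with 5 mM 2-mercaptoethanol). Assay: 50 mM K phosphate pH 7.1, 0.4 M ammonium sulfate, 0.067 mM NADPH, 1.0 mM dl-glyceraldehyde, 25 °C. NADPH oxidation followed at 340 nm over 10 min.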

Rattus norvegicus [8] = experiment: Tested in vivo for ability to inhibit sorbitol formation in the lens of a streptozotocinized rat model after oral administration at the dose of 1.0 mg/Kg; assay type: functional; conditions: Lens of camera-type eye; outline: as §1
Rattus norvegicus [9] = experiment: Tested in vivo for ability to inhibit sorbitol formation in the nerve of a streptozotocinized rat model after oral administration at the dose of 1.0 mg/Kg; assay type: functional; outline: as §2
Rattus norvegicus [10] = experiment: Tested in vivo for ability to inhibit sorbitol formation in the nerve of a streptozotocinized rat model after oral administration at the dose of 0.25 mg/Kg; assay type: functional; outline: as §2
Rattus norvegicus [11] = experiment: Tested in vivo for ability to inhibit sorbitol formation in the lens of a streptozotocinized rat model after oral administration at the dose of 0.25 mg/Kg; assay type: functional; conditions: Lens of camera-type eye; outline: as §1
Rattus norvegicus [12] = experiment: Tested in vivo for ability to inhibit sorbitol formation in the lens of a streptozotocinized rat model after oral administration at the dose of 5.0 mg/Kg; assay type: functional; conditions: Lens of camera-type eye; outline: as §1
Rattus norvegicus [13] = experiment: Tested in vivo for ability to inhibit sorbitol formation in the nerve of a streptozotocinized rat model after oral administration at the dose of 5.0 mg/Kg; assay type: functional; outline: as §2
Rattus norvegicus [14] = experiment: Tested in vivo for ability to inhibit sorbitol formation in the lens of a streptozotocinized rat model after oral administration at the dose of 1.0 mg/kg; assay type: functional; conditions: Lens of camera-type eye; outline: as §1
Rattus norvegicus [15] = experiment: Tested in vivo for ability to inhibit sorbitol formation in the nerve of a streptozotocinized rat model after oral administration at the dose of 0.1 mg/Kg; assay type: functional; outline: as §2
Rattus norvegicus [16] = experiment: Tested in vivo for ability to inhibit sorbitol formation in the nerve of a streptozotocinized rat model after oral administration at the dose of 0.5 mg/Kg; assay type: functional; outline: as §2
Rattus norvegicus [17] = experiment: Tested in vivo for ability to inhibit sorbitol formation in the lens of a streptozotocinized rat model after oral administration at the dose of 0.1 mg/Kg; assay type: functional; conditions: Lens of camera-type eye; outline: as §1
Rattus norvegicus [18] = experiment: Tested in vivo for ability to inhibit sorbitol formation in the lens of a streptozotocinized rat model after oral administration at the dose of 0.5 mg/Kg; assay type: functional; conditions: Lens of camera-type eye; outline: as §1
Rattus norvegicus [19] = experiment: Tested in vivo for ability to inhibit sorbitol formation in the nerve of a streptozotocinizad rat model after oral administration at the dose of 1.0 mg/Kg; assay type: functional; outline: as §2
Rattus norvegicus [20] = experiment: Tested in vivo for ability to inhibit sorbitol formation in the lens of a streptozotocinizad rat model after oral administration at the dose of 1.0 mg/Kg; assay type: functional; conditions: Lens of camera-type eye; outline: as §1

SMILES	IC50 [7] [nM]	inhibition in vivo at 1 mg/kg (Rattus norvegicus [8]) [%]	inhibition in vivo at 1 mg/kg (Rattus norvegicus [9]) [%]	also measured
O=C1NC(=O)[C@@]2(CCOc3ccc(F)cc32)N1 [SORBINIL]	–	–	–	inhibition in vivo at 1.5 mg/kg (Rattus norvegicus [1]): 73.4%; inhibition in vivo at 0.15 mg/kg (Rattus norvegicus [2]): 29%; inhibition in vivo at 0.75 mg/kg (Rattus norvegicus [3]): 72.7%; inhibition in vivo at 0.15 mg/kg (Rattus norvegicus [4]): 12.3%; inhibition in vivo at 0.75 mg/kg (Rattus norvegicus [5]): 44.2%; inhibition in vivo at 1.5 mg/kg (Rattus norvegicus [6]): 90.9%
O=C1NC(=O)[C@@]2(CCOc3ncc(Cl)cc32)N1 (racemic)	6450	46.1	37	–
C[C@@H]1C[C@]2(NC(=O)NC2=O)c2cc(Cl)c[n+]([O-])c2O1	950	–	–	–
C[C@@H]1C[C@]2(NC(=O)NC2=O)c2cc(F)cnc2O1 (racemic)	1130	–	–	–
C[C@@H]1C[C@]2(NC(=O)NC2=O)c2cc(Br)cnc2O1 (racemic)	500	67.4	72.7	–
C[C@@H]1C[C@]2(NC(=O)NC2=O)c2cccnc2O1 (racemic)	7220	33.9	18.2	–
C[C@@H]1C[C@]2(NC(=O)NC2=O)c2cc(Cl)c[n+]([O-])c2O1 (racemic)	130	–	–	inhibition in vivo at 1 mg/kg (Rattus norvegicus [19]): 37.6%; inhibition in vivo at 1 mg/kg (Rattus norvegicus [20]): 19.9%

Further lines, with some results ahead:

IC50 [7] [nM]	SMILES	inhibition in vivo at 1 mg/kg (Rattus norvegicus [8]) [%]	inhibition in vivo at 1 mg/kg (Rattus norvegicus [9]) [%]	also measured
3090	C[C@H]1C[C@@]2(NC(=O)NC2=O)c2cc(Cl)cnc2O1	-10.6	-9.5	–
890	C[C@H]1C[C@]2(NC(=O)NC2=O)c2cc(Cl)cnc2O1 (racemic)	–	–	inhibition in vivo at 0.25 mg/kg (Rattus norvegicus [10]): 12.8%; inhibition in vivo at 0.25 mg/kg (Rattus norvegicus [11]): 31.8%
25	C[C@@H]1C[C@]2(NC(=O)NC2=O)c2cc(Cl)cnc2O1 (racemic; 14)	–	–	inhibition in vivo at 5 mg/kg (Rattus norvegicus [12]): 89%; inhibition in vivo at 0.25 mg/kg (Rattus norvegicus [10]): 38%; inhibition in vivo at 0.25 mg/kg (Rattus norvegicus [11]): 13%; inhibition in vivo at 5 mg/kg (Rattus norvegicus [13]): 98%
7.5	C[C@@H]1C[C@]2(NC(=O)NC2=O)c2cc(Cl)cnc2O1 (racemic; 16)	–	87.5	inhibition in vivo at 1 mg/kg (Rattus norvegicus [14]): 88.2%; inhibition in vivo at 0.1 mg/kg (Rattus norvegicus [15]): 8.7%; inhibition in vivo at 0.5 mg/kg (Rattus norvegicus [16]): 55.8%; inhibition in vivo at 0.1 mg/kg (Rattus norvegicus [17]): 13.8%; inhibition in vivo at 0.5 mg/kg (Rattus norvegicus [18]): 55.5%
